The structures appear in SMILES notation. Activity calls are given as the source filed them. No cut-off for these calls is given here.

Drawing on ChEMBL document CHEMBL1144664, “Design, synthesis, and SAR of new pyrrole-oxindole progesterone receptor modulators leading to 5-(7-fluoro-3,3-dimethyl-2-oxo-2,3-dihydro-1H-indol-5-yl)-1-methyl-1H-pyrrole-2-carbonitrile (WAY-255348)” (J Med Chem, 2008), this text covers IC50 and Activity for 1 molecule.

In one assay the target is T1, Glucocorticoid receptor (Homo sapiens, UniProt P04150).
T1 sequence (P04150 whole entry): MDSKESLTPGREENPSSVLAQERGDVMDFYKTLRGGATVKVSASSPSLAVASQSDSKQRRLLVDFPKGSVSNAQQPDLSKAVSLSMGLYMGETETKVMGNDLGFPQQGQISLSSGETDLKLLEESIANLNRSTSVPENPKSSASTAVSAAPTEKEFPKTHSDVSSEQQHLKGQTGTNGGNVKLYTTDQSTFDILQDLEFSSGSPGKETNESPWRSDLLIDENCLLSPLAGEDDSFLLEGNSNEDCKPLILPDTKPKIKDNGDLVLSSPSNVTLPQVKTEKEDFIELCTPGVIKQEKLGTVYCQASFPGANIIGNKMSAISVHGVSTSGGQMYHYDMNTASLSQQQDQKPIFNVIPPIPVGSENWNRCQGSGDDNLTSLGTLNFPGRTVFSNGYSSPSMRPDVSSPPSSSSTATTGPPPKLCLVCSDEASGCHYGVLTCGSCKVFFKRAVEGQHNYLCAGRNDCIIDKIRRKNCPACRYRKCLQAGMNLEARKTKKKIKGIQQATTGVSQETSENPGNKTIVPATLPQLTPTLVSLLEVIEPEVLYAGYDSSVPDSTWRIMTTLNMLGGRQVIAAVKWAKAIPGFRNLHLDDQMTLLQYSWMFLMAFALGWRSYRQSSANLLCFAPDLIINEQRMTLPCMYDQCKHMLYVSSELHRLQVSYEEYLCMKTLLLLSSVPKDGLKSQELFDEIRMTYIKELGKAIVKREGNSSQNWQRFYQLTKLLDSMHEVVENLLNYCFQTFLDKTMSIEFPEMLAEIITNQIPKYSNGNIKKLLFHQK
The assay can be described thus: Antagonist activity at human GR ligand binding domain expressed in african green monkey COS7 cells in presence of Dexamethasone by Gal4 hybrid assay. In kind it is cell-based, COS-7.

In assay [1] the target is T2, Mineralocorticoid receptor (Homo sapiens) (UniProt P08235).
T2 sequence (whole entry): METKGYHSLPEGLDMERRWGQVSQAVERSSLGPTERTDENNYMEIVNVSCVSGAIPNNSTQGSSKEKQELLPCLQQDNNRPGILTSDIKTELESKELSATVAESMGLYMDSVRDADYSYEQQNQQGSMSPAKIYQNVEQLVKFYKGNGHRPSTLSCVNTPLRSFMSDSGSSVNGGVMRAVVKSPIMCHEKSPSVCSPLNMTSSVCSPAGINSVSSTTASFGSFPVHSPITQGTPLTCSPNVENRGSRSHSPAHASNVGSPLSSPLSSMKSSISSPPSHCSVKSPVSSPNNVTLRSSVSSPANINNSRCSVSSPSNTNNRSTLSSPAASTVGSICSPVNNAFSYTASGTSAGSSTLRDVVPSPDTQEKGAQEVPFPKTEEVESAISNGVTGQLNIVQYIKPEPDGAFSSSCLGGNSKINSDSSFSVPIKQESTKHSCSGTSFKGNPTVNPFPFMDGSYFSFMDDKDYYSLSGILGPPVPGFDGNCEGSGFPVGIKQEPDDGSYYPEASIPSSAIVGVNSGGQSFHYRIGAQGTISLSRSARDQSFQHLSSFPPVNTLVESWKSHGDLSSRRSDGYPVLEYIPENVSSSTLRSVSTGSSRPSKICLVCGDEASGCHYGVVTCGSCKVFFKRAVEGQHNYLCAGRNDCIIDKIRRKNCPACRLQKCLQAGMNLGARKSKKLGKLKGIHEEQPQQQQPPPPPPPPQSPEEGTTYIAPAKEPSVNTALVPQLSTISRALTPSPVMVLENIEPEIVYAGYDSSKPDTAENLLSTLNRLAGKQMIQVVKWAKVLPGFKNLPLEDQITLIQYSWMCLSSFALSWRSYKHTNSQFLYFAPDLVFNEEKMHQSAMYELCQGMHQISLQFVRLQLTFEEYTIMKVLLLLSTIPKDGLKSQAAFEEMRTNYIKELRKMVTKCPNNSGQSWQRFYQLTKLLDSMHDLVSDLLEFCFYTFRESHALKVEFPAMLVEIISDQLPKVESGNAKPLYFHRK
Briefly: Agonist activity at human MR ligand binding domain receptor expressed in african green monkey COS7 cells by Gal4 hybrid assay. The assay is classed as cell-based. The following applies: COS-7. An outline of the steps:
(§1)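 Gal4-steroid receptor LBD fusion plasmid plus GAL4_UAS (5 copies, E1b TATA)-luciferase reporter, 50 ng/well each, transfected 16 h into COS-7 cells grown in phenol red-free DMEM with 10% charcoal/dextran-treated FBS. Compound treatment 20 h, then luciferase read-out. Antagonist mode uses 3 nM aldosterone (hMR) or 5 nM 17β-estradiol (hER). Values are the average of at least duplicate determinations.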

The target in assay [2] is T3, Mineralocorticoid receptor (Homo sapiens, UniProt P08235).
T3 sequence (P08235 whole entry): T2 sequence (whole entry)
The assay can be described thus: Antagonist activity at human MR ligand binding domain expressed in african green monkey COS7 cells in presence of aldosterone by Gal4 hybrid assay. In kind it is cell-based, COS-7. In a few lines:
as §1

Assay [3] deals with T4, Estrogen receptor (Homo sapiens) (UniProt P03372).
T4 sequence (whole entry): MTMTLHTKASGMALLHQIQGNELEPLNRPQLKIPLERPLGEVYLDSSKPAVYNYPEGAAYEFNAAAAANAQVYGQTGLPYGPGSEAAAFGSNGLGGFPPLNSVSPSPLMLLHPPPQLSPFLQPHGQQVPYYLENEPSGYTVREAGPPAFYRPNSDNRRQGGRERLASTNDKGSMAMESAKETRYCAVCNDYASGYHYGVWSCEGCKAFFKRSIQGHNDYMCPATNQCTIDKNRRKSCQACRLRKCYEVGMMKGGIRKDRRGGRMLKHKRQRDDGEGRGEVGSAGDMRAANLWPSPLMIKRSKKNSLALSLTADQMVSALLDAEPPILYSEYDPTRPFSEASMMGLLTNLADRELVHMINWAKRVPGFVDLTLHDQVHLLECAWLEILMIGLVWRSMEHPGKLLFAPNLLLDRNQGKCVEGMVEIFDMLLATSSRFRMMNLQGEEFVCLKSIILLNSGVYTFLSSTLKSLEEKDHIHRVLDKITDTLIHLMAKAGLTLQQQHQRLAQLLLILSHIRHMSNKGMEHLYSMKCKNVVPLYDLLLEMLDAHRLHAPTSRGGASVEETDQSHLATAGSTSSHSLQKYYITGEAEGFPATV
Briefly: Agonist activity at human ER ligand binding domain expressed in african green monkey COS7 cells by Gal4 hybrid assay. Conditions: COS-7. In kind it is cell-based. An outline of the steps:
as §1

A further assay deals with T5, Estrogen receptor (Homo sapiens, UniProt P03372).
T5 sequence (P03372 whole entry): T4 sequence (whole entry)
Briefly: Antagonist activity at human ER ligand binding domain expressed in african green monkey COS7 cells in presence of 17-beta-estradiol by Gal4 hybrid assay. The assay is classed as cell-based, COS-7. An outline of the steps:
as §1

A further assay addresses T6, Androgen receptor (Homo sapiens, UniProt P10275).
T6 sequence (P10275 whole entry): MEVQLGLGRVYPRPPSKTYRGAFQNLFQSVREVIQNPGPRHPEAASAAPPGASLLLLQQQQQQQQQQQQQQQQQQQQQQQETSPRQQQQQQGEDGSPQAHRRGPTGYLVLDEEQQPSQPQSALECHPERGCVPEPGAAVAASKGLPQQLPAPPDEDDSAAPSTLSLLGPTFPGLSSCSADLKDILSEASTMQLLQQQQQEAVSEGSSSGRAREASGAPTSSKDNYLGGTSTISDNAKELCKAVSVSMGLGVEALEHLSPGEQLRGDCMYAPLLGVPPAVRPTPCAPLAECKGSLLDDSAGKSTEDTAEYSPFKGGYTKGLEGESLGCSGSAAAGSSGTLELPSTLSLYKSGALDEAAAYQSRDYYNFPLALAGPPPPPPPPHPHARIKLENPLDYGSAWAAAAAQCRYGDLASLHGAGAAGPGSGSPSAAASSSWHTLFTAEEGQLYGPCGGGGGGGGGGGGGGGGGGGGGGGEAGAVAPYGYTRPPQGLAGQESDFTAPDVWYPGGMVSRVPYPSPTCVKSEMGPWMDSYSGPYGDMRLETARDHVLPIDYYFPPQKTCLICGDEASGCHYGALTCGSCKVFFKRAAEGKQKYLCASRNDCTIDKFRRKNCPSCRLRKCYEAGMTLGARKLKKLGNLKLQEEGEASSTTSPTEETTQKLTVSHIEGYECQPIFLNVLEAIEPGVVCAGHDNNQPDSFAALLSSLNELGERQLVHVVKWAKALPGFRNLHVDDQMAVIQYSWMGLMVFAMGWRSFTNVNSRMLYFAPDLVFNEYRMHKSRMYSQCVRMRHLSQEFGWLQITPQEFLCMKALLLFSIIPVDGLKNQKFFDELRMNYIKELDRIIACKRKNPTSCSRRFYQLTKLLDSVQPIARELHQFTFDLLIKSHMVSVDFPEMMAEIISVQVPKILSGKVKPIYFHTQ

`COC[C@]1(OC)CC[C@H]2[C@@H]3CCC4=CC(=O)CCC4=C3[C@@H](c3ccc(/C=N/O)cc3)C[C@@]21C` [ASOPRISNIL]: the IC50 on Glucocorticoid receptor is 85 nM; in assay [2], 1600 nM; at Estrogen receptor it was 1900 nM; against Androgen receptor it was 6.1 nM. The outcome in assay [1] and in assay [3] was inactive.

By IC50 is commonly meant the concentration at which inhibition is half-maximal.
